The record followed here is ChEMBL document CHEMBL4339228, “Identification of Isoform 2 Acid-Sensing Ion Channel Inhibitors as Tool Compounds for Target Validation Studies in CNS” (ACS Med Chem Lett, 2019).

The IC50 is the concentration that gives 50% inhibition. The term clearance denotes the volume of plasma or blood freed of the substance per unit of time. Low values mean inefficient removal, high ones efficient removal. As a reminder, the Vd is the apparent volume that relates the amount in the body to the concentration in plasma or blood. A high value points to extensive tissue distribution. In general, Cmax refers to the highest concentration seen after dosing. As usually defined, the bioavailability is the share of a dose that reaches the circulation, judged against a reference dose that is usually intravenous. High values mean much systemic uptake, low ones little systemic uptake.

In brackets after ≈: the same amount, converted by molar mass.

In data set [1] the target is T1, Acid-sensing ion channel 1 (Mus musculus, UniProt Q6NXK8).
T1 sequence (Q6NXK8 whole entry): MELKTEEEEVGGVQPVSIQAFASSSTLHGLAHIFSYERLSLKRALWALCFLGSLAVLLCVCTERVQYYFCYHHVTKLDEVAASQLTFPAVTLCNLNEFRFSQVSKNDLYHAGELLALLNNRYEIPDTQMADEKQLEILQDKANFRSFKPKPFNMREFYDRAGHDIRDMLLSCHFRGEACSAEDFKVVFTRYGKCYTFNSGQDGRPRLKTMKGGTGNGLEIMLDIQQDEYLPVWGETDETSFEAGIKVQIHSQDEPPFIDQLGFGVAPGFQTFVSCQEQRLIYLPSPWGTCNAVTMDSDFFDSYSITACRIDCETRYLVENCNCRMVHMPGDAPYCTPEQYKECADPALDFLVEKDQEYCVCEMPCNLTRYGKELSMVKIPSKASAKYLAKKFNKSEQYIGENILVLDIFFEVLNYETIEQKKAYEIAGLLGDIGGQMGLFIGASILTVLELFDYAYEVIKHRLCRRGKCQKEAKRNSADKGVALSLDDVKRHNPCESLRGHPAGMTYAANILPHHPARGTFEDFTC
The experiment in a line: Inhibition of pH 6.6-stimulated mouse ASIC1a homomer expressed in CHOK1 cells assessed as reduction in channel activation by VSD fluorescence assay. It is filed as cell-based.

Data set [2] addresses T2, Acid-sensing ion channel 2 (Mus musculus, UniProt Q925H0).
T2 sequence (Q925H0 whole entry): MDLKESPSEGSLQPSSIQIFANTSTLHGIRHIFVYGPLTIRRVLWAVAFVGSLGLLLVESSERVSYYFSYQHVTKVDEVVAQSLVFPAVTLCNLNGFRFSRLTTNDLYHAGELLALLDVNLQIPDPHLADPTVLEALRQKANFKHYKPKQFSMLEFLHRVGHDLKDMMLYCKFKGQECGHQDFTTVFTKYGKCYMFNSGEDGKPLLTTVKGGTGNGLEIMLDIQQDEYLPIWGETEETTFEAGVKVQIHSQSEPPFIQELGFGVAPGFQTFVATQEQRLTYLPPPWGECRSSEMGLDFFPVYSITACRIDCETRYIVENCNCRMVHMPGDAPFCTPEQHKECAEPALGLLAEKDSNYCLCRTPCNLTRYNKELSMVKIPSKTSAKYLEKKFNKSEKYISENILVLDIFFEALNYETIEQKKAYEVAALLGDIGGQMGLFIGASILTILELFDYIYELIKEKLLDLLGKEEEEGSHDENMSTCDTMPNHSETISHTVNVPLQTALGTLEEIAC
Kind of data set: Inhibition of pH 5.5-stimulated mouse ASIC2a homomer expressed in CHOK1 cells assessed as reduction in channel activation by VSD fluorescence assay. It is filed as cell-based.

In data set [3] the target is T3, Acid-sensing ion channel 1/2 (Mus musculus, UniProt Q6NXK8+Q925H0).
T3 sequence (Q6NXK8 whole entry): T1 sequence (Q6NXK8 whole entry)
T3 sequence (Q925H0 whole entry): T2 sequence (Q925H0 whole entry)
The experiment in a line: Inhibition of pH 6.25-stimulated mouse ASIC1a/2a […] expressed in CHOK1 cells assessed as reduction in channel activation by VSD fluorescence assay. It is filed as cell-based.

A short description of data set [4]: Kinetic solubility of the compound at pH 7.4. It is filed as physicochemical. Conditions: buffer, read-out: Kinetic_solubility.
Data set [5] addresses albumin (Homo sapiens, UniProt P02768). Kind of data set: Binding affinity to human serum albumin by NMR-based analysis. In kind it is ADME. The note with it: read-out: PPB (converted).
Data set [6] has as its target Voltage-gated inwardly rectifying potassium channel KCNH2 (Homo sapiens, UniProt Q12809). Kind of data set: Inhibition of human ERG incubated for 4 hrs by fluorescence polarization assay. Summed up: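 Human ERG inhibition measured at concentrations up to 30 μM.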
On the technique in general: Polarisation of emitted light reports the rotation of a fluorescent probe.

Data set [7] concerns the target T4, Cytochrome P450 1A2 (Homo sapiens, UniProt P05177).
T4 sequence (P05177 whole entry): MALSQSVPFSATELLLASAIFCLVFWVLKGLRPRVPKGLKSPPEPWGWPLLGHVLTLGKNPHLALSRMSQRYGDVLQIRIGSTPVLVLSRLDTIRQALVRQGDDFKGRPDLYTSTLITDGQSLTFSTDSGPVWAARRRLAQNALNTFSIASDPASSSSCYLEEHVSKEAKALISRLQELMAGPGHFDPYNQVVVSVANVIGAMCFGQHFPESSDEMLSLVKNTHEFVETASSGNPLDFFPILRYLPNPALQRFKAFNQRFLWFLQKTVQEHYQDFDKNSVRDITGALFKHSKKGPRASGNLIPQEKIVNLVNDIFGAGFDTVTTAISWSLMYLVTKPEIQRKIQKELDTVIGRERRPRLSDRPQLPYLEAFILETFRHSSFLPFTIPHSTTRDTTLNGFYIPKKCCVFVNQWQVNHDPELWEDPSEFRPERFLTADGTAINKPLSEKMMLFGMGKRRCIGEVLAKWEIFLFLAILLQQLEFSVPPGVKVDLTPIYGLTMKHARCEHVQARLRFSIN
The experiment in a line: Inhibition of CYP1A2 (unknown origin) using pro-luciferin substrates in presence of NADPH by firefly luciferase reporter gene based P450-Glo assay. In kind it is ADME.

Data set [8] can be described thus: Clearance in NMRI mouse at 1 mg/kg, iv by LC-MS/MS analysis. In kind it is ADME, organism-based. The note with it: in vivo.
A short description of data set [9]: Volume of distribution in NMRI mouse at 1 mg/kg, iv by LC-MS/MS analysis. It is filed as ADME, organism-based. Conditions: in vivo.
Data set [10] in a line: Cmax in NMRI mouse at 3 mg/kg, po by LC-MS/MS analysis. Conditions: in vivo. In kind it is ADME, organism-based. Further details: dose 3 mg/kg, route oral.
Data set [11] is described as follows: Oral bioavailability in NMRI mouse at 3 mg/kg by LC-MS/MS analysis. In kind it is ADME, organism-based. Conditions: in vivo.
Data set [12] can be described thus: Ratio of drug level in brain to plasma of NMRI mouse at 1 mg/kg, iv measured after 2 to 8 hrs post dose. Conditions: read-out: BPR. It is filed as ADME, organism-based.

Voltage-gated inwardly rectifying potassium channel KCNH2, sequence (Q12809 whole entry): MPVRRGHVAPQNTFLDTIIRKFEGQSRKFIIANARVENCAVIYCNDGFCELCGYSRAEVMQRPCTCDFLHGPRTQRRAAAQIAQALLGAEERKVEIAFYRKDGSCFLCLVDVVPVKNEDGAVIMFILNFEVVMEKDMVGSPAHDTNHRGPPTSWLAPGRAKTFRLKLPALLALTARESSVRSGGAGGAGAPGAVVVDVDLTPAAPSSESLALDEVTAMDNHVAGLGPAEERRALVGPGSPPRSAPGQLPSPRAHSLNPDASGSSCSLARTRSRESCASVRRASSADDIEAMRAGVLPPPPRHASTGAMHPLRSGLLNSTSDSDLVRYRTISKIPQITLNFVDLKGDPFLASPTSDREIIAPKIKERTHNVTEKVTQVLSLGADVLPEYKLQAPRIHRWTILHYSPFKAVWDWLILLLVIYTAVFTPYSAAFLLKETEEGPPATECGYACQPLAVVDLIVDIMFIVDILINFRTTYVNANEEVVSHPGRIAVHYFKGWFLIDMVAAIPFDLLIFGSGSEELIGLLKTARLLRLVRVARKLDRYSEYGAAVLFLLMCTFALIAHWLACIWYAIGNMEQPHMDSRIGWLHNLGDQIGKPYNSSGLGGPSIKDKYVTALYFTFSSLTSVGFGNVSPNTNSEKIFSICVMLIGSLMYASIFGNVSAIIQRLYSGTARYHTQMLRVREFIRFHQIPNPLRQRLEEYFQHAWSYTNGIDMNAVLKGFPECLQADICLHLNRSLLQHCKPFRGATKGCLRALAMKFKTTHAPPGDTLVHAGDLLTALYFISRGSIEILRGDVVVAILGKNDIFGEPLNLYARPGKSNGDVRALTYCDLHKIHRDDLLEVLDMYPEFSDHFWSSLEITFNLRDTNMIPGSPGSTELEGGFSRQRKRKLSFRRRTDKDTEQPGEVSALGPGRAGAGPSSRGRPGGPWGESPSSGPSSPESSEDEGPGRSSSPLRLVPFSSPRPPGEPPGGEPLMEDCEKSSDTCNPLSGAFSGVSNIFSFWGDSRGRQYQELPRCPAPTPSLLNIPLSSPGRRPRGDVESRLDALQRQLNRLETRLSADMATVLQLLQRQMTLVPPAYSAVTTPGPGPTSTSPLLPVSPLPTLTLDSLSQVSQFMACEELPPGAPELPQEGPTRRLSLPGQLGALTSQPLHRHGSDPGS
albumin, sequence (P02768 whole entry): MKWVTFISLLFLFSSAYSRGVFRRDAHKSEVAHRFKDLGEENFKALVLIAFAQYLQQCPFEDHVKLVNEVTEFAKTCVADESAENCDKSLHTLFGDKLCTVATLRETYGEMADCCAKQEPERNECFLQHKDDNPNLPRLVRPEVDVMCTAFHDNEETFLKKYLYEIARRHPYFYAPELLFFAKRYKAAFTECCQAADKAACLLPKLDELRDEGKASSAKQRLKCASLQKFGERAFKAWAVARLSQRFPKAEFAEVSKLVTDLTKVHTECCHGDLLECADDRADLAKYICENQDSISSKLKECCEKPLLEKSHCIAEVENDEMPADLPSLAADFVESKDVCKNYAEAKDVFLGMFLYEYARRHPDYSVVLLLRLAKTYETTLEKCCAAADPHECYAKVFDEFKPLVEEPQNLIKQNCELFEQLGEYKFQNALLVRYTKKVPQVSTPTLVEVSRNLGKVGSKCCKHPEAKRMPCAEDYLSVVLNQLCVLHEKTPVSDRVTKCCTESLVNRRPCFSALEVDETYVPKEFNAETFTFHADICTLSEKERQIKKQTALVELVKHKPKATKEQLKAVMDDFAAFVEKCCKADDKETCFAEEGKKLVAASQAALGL

With `Cc1nn(-c2ccc(C#N)cc2)c(C)c1-c1ccc(F)cc1`, the IC50 in [1], in data set [2] and in [3] was greater than 30 µM in each case.
For `Cc1nn(-c2ccc(CN)cc2)c(C)c1-c1ccc(F)cc1`, the IC50 in data set [1] is greater than 30 µM; in [2], 18.9 µM; in data set [3], 10.9 µM; in data set [6], greater than 30 µM; in data set [7] it was 0.4 µM. Moreover, the solubility kinetic in [4] stood at 73 µg/mL (≈ 247 µM). Further, in [5], the fraction unbound is 0.07. Moreover, the clearance in data set [8] is 224 mL/min/kg. This compound also yielded a Vd in data set [9] of 50.9 L/kg. In [10], the peak concentration (Cmax) worked out at 90 nM. The same compound showed a bioavailability in data set [11] of 60%. The Kp in data set [12] was found to be 61.
For the compound `N=C(N)c1ccc(/N=N/Nc2ccc(C(=N)N)cc2)cc1` [DIMINAZENE], the IC50 in [1] was 56.9 µM; in data set [2], 169 µM; in [3] it was 45.2 µM.
Take `Cc1nn(-c2ccc3c(c2)NCC3)c(C)c1-c1cccc(F)c1`: the IC50 in data set [1], in data set [2] and in data set [3] was greater than 30 µM throughout.
`Cc1nn(-c2ccc(CN)cc2)c(C)c1-c1ccc(Cl)cc1`: the IC50 in data set [1], in [2] and in data set [3] was greater than 30 µM throughout.
Consider `Cc1nn(-c2ncnc3c2CNC3)c(C)c1-c1cccc(F)c1`, for which the half-maximal inhibitory concentration (IC50) in [1], in data set [2] and in data set [3] was greater than 30 µM throughout.
With `Cc1nn(-c2ccc(CN)nc2)c(C)c1-c1ccc(F)cc1`, the IC50 in [1], in data set [2] and in data set [3] was greater than 30 µM throughout.
In the case of `Cc1nn(-c2ccc3c(c2)CNC3)c(C)c1-c1cccc(F)c1`, the results for the IC50 in data set [1], in [2] and in data set [3] were greater than 30 µM, 9.9 µM and 11.3 µM, respectively.
Take `Cc1nn(-c2cccc(CN)c2)c(C)c1-c1ccc(F)cc1`: the IC50 in data set [1] was greater than 30 µM; in data set [2], 15.6 µM; in data set [3] it was greater than 30 µM.
Take `Cc1nn(-c2ncnc3c2CN(C)C3)c(C)c1-c1cccc(F)c1`: the half-maximal inhibitory concentration (IC50) in [1], in [2] and in [3] was greater than 30 µM in each case.
For the compound `Cc1nn(-c2ccc(CN)cc2)c(C)c1-c1ccc(C(F)(F)F)cc1`, the IC50 in data set [1], in [2] and in data set [3] was greater than 30 µM each time.
Regarding `Cc1nn(-c2ccc(C(C)N)cc2)c(C)c1-c1ccc(F)cc1` (configuration not stated), the 50% inhibitory concentration (IC50) in data set [1] was greater than 30 µM; in data set [2] it was 8.7 µM; in data set [3], greater than 30 µM.
As for `NCc1ccc(-n2cc(-c3ccc(F)cc3)cn2)cc1`, the IC50 in data set [1], in data set [2] and in data set [3] was greater than 30 µM throughout.
Consider `Cc1nn(-c2ccc(CN)cc2)c(C)c1-c1cccc(F)c1`, for which the results for the IC50 in data set [1], in [2] and in [3] were greater than 30 µM, 4.3 µM and greater than 30 µM, respectively.
Turning to `Cc1ccc(-c2c(C)nn(-c3ccc(CN)cc3)c2C)cc1F`, the IC50 in data set [1], in data set [2] and in data set [3] was greater than 30 µM each time.
Consider `Cc1nn(-c2ccc3c(c2)CNC3)c(C)c1-c1ccc(F)cc1`, for which the IC50 in data set [1] was greater than 30 µM; in [2] it was 8.2 µM; in [3] it was greater than 30 µM; in data set [6], greater than 30 µM; in data set [7], 0.2 µM. The solubility kinetic in data set [4] worked out at 56 µg/mL (≈ 182 µM). Besides, in data set [5], the fraction unbound is 0.05.
For `Cc1nn(-c2ccc(CCN)cc2)c(C)c1-c1ccc(F)cc1`, the IC50 is greater than 30 µM in data set [1], 11.7 µM in [2] and greater than 30 µM in [3].
Take `Cc1nn(-c2ncnc3c2CNC3)c(C)c1-c1ccc(F)cc1`: the IC50 is greater than 30 µM in data set [1]; 17 µM in data set [2]; greater than 30 µM in data set [3]; greater than 30 µM in data set [6]; 0.8 µM in data set [7]. Moreover, in [4], the solubility kinetic was 32 µg/mL (≈ 103 µM). In data set [5], the fraction unbound is 0.06. Also, in [8], the clearance is 34 mL/min/kg. In addition, the Vd in data set [9] stood at 1.4 L/kg. In addition, in data set [10], the highest level (Cmax) was 2600 nM. In data set [11], this compound returned a bioavailability of 100%. Moreover, the Kp in [12] amounted to 1.3.
As to `Cc1ccc(-c2c(C)nn(-c3ccc(CN)cc3)c2C)cc1`, the IC50 in data set [1] is greater than 30 µM; in data set [2] it was 8.8 µM; in data set [3], greater than 30 µM.
`Cc1ccc(-c2c(C)nn(-c3ccc(CN)cc3)c2C)cn1`: the IC50 in data set [1], in [2] and in [3] was greater than 30 µM each time.
Turning to `Cc1nn(Cc2ccc(CN)cc2)c(C)c1-c1ccc(F)cc1`, the IC50 in data set [1] was greater than 30 µM; in data set [2], 16.8 µM; in data set [3], greater than 30 µM.
Consider `Cc1nn(-c2ccc(CN)cc2)c(C)c1-c1ccc(CN)cc1`, for which the IC50 in data set [1], in data set [2] and in data set [3] was greater than 30 µM each time.
In the case of `Cc1nn(-c2ccc(CN)cn2)c(C)c1-c1ccc(F)cc1`, the IC50 in data set [1] is greater than 30 µM; in data set [2], 6.1 µM; in [3] it was 8.5 µM.
As for `COc1ccc(-c2c(C)nn(-c3ccc(CN)cc3)c2C)cc1`, the results for the IC50 in data set [1], in [2] and in data set [3] were greater than 30 µM, 16.3 µM and greater than 30 µM, respectively.
For `Cc1nn(-c2ccc3c(c2)NCC3)c(C)c1-c1ccc(F)cc1`, the IC50 in data set [1], in [2] and in [3] was greater than 30 µM in each case.
